Screening results from PubChem.
This excerpt belongs to a sample that is enriched for hits.
H69AR inhibit = proliferation blockers of H69AR lung cancer cells, primary screen, cell-based, human, 86K library; viability, % at 10 µM; actives 6% (n = 85,000); AID 598, 2007; H69AR lung tumor viability, ATP luminescence, 72 h; hits give low values;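 active = viability at or below 40%; inactive = viability above 40%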;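 note: multidrug resistant small cell line overexpressing MRP-1 efflux transporter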
HUVEC inhibit = inhibitors of HUVEC proliferation, primary screen, cell-based, 384-well | viability, % at 10 µM (by protocol) | CellTiter-Glo luminescence, 72 h; hits give low values | actives 1.1% (n = 86,000) | AID 648, 2007;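 active = viability at or below 30%; inactive = viability above 30%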
bCat KO growth = primary screen for growth suppressors in beta-catenin knockout HCT116 cells (colon tumor, human); HCT116 beta-catenin knockout viability, CellTiter-Glo, 60 h; hits give low values; viability, % at 10 µM; actives 1.5% (n = 140,000); AID 818, 2007;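 active = viability at or under a set limit, the compound median less 4 SD, cut at about 6% in these data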
Fibroblast inh = antiproliferative effect on LL 47 fibroblasts – human, LL 47 cells, CellTiter-Glo luminescence, primary screen. LL 47 human lung fibroblast viability, ATP luminescence; hits give low values. viability, % at 10 µM. actives 1.1% (n = 85,000);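 active = viability at or below 50% in the single dose screen; inactive = viability above 50%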;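 note: compound exposure lasted 72 h before the ATP readout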
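Material: Human LL 47 lung fibroblast cells | Input: 1,150 cells/well | Buffer or medium: IMEM plus 15% FBS | Compound dosing: 0.1% DMSO in all compound wells | Times: Overnight cell rest, 72 h compound treatment at 37 °C | Signal: CellTiter-Glo luminescence measuring cellular ATP | Measure: % viability versus median cells-only luminescence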
PTEN del growth = growth suppression of PTEN-null HCT116, primary screen, cell-based, CellTiter-Glo | HCT116 PTEN-null viability, 60 h; hits give low values | viability, % at 10 µM | actives 1.2% (n = 140,000);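 active = viability at or below a set limit, 4 SD under the median of all tested compounds, cut at about 3.7% in these data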;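 note: PTEN knockout HCT116 line with beta catenin targeted HCT116 as companion control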
Of the large screens only hits and unclear results are named; the others gave an inactive call.

COc1ccc(NC(=O)Nc2nccs2)cc1	H69AR inhibit 20
COc1ccc(-c2cc(C(=O)Nc3cc(C)nn3-c3ccccc3)no2)cc1	none
CCN(CC)S(=O)(=O)c1ccc(N/N=C/c2cc(OC)c(OC)cc2OC)nc1	none (no result: H69AR inhibit, HUVEC inhibit, Fibroblast inh)
O=C1NN(c2ccccc2)C(=O)/C1=C\c1cccc(OC(=O)c2cccs2)c1	H69AR inhibit 3.8
N#C/C(=C\Nc1ccc2c(c1)OCCO2)c1nc(-c2ccccc2)cs1	none (no result: H69AR inhibit, HUVEC inhibit, Fibroblast inh)
CCOC(=O)Cc1c(C)nc2c(C#N)c[nH]n2c1=O	none
CCN(CC)C(=O)CCc1nc2sc3c(c2c(=O)[nH]1)CCCC3	none
O=C1CC(c2ccccc2)n2nc(NC(=O)c3ccccn3)nc2N1 (centres undefined)	H69AR inhibit 29
CCOC(=O)CSc1nnc(CNc2cccc(Cl)c2)n1C	none
C(=C\c1ccccc1)/CSc1nnc(-c2cnccn2)n1Cc1ccco1	H69AR inhibit 29
O=C1c2ccccc2OC2(C=Cc3ccccc3O2)N1Cc1ccccc1 (centres undefined)	H69AR inhibit 12
COc1cc([N+](=O)[O-])ccc1NC(=O)CCCOc1ccc(C)cc1	none (no result: H69AR inhibit, HUVEC inhibit, Fibroblast inh)
Cc1cccc(-c2nc(CN3CCCC(C(=O)NC4CCC(C)CC4)C3)c(C)o2)c1 (centres undefined)	HUVEC inhibit 12
CCOC(=O)N1CCC(n2c(=S)[nH]c3cc(OC)c(OC)cc3c2=O)CC1	H69AR inhibit 33.8
Cc1onc(-c2ccccc2Cl)c1C(=O)NC(=S)Nc1ccccc1C(N)=O	none (no result: H69AR inhibit, HUVEC inhibit, Fibroblast inh)
CCc1cc(-c2n[nH]c(C)c2-c2nc3ccccc3n2C)c(O)c(CN2CCN(C)CC2)c1O	H69AR inhibit 16.1 (no result: Fibroblast inh)
COc1ccc2oc(C(=O)OCC(=O)NCCN3C(=O)CSC3=O)c(C)c2c1	none (no result: H69AR inhibit, HUVEC inhibit, Fibroblast inh)
Cc1nn(-c2ccccn2)c2c1-c1nc(N)ncc1CC2	none
COc1ccc(-c2oc3ncn(CCN4CCOCC4)c(=N)c3c2-c2ccc(OC)cc2)cc1	H69AR inhibit 16
COC(=O)C(O)(CC(=O)Nc1ccc(Cl)cc1Cl)C(F)(F)F (centres undefined)	none
COc1ccc(OC)c(-c2cc(C(=O)Nc3cccc(Cl)c3)no2)c1	H69AR inhibit 34
O=[N+]([O-])c1ccc(CSc2nnc(-c3cnccn3)o2)cc1	none (no result: H69AR inhibit, HUVEC inhibit, Fibroblast inh)
CCN1CCCC1CNC(=O)c1cc2c(-c3ccc(Cl)cc3)nn(C)c2s1 (centres undefined)	H69AR inhibit 2.1, HUVEC inhibit 1.7, bCat KO growth 3.2, Fibroblast inh 10.8
CCN(CC)c1ccc(C(=O)Nc2cccc(F)c2)cc1	H69AR inhibit 25.0
CC1=NNC(=O)/C1=C\c1cn(-c2ccccc2)nc1-c1cccs1	bCat KO growth 1.6, PTEN del growth 1.5 (no result: H69AR inhibit, HUVEC inhibit, Fibroblast inh)
COc1cccc(-c2cc3nc(-c4ccccc4)cc(N4CCC5(CC4)OCCO5)n3n2)c1	none
CC1CCCN(Cc2c(O)ccc3c(=O)c(-c4nc5ccccc5s4)c(N)oc23)C1 (centres undefined)	bCat KO growth 1.0, PTEN del growth 0.9 (no result: H69AR inhibit, HUVEC inhibit, Fibroblast inh)
Cc1occc1C(=O)Nc1ccc(S(=O)(=O)N2CCCC2)cc1	none (no result: H69AR inhibit)
CCOc1ccc(-c2n[nH]c(C)c2-c2ccccc2OC)c(O)c1	H69AR inhibit 6.7
Cc1ccc(NC(=O)NC2=N/C(=C(/C#N)C(=O)N3CCCC3)c3ccccc32)cc1	H69AR inhibit 36.8 (no result: bCat KO growth, PTEN del growth)
CCCN(CCC)C(=O)CCSCCC(=O)N(CCC)CCC	none (no result: H69AR inhibit, HUVEC inhibit, Fibroblast inh)
CNc1nc(C)c(C(=O)OCc2ccccc2)s1	none
C=CCOc1ccc2c(c1)C(=NO)c1cc(OCC=C)ccc1-2	H69AR inhibit 34
CCc1cccc(NC(=O)CSCc2cc(=O)[nH][nH]2)c1	none
Cc1cccc(C)c1OCC(=O)Nc1nnc(C2CCCO2)s1 (centres undefined)	none (no result: H69AR inhibit, HUVEC inhibit, Fibroblast inh)
Fc1cccc(F)c1CN1CCN(c2ncccn2)CC1	none
O=C1NC(c2ccncc2)Nc2ccccc21 (centres undefined)	none
CCc1nc2c(cnn2-c2ccc(Cl)cc2)c(=O)n1-c1ccc2c(c1)OCCO2	bCat KO growth 3.3
COc1cc(C(=O)N2CCCN(c3nc4cc(C)ccc4cc3C#N)CC2)cc(OC)c1OC	H69AR inhibit 9.8 (no result: bCat KO growth, PTEN del growth)
N=c1c(-c2nc3ccccc3[nH]2)cc(C(=O)c2ccco2)nn1-c1ccccc1	none (no result: H69AR inhibit, HUVEC inhibit, Fibroblast inh)
CCOc1cc(/C=C/C(=O)c2ccc(C)cc2)ccc1OCC(=O)N(C)C	bCat KO growth 1.6, PTEN del growth 1.7 (no result: H69AR inhibit, HUVEC inhibit, Fibroblast inh)
